Laboratory results reported in ChEMBL document CHEMBL1155449, “Peptide HIV-1 integrase inhibitors from HIV-1 gene products” (J Med Chem, 2010).
Calls of active or inactive are those of the source. The rule behind the calls is not given here. Where a SMILES comes first, the peptide text is derived from it.

How the values were obtained:
[1] = target: T1, Human immunodeficiency virus type 1 integrase (Human immunodeficiency virus 1, UniProt Q7ZJM1); assay: Inhibition of HIV1 integrase strand transfer activity after 1 hr by densitometric analysis
[2] = target: T1, Human immunodeficiency virus type 1 integrase; assay: Inhibition of HIV1 integrase 3'-end processing activity after 1 hr by densitometric analysis
[3] = target: Human immunodeficiency virus type 1 reverse transcriptase (Human immunodeficiency virus 1, UniProt Q72547); assay: Inhibition of HIV1 reverse transcriptase-associated ribonuclease H activity by fluorescence assay
MT4 = assay: Cytotoxicity against human MT4 cells assessed as firefly luciferase activity at 1 to 100 uM after 6 to 7 days by chemiluminescence assay; type: cell-based; conditions: mt4, 100 µM
In short: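 1×10^3 MT-4 Luc cells constitutively expressing luciferase were exposed to varying peptide concentrations in the HIV-1 HXB2 (ca. 0.2-10 ng p24) infection format. Cells lysed after 6-7 d and luciferase measured by chemiluminescence. Cytotoxicity is read as loss of luciferase signal.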

[4] = test system: Human immunodeficiency virus 1; assay: Antiviral activity against HIV1 JRCSF infected in CD4/CCR5-expressing human NP2 cells assessed as inhibition of viral p24 antigen production measured on day 4 post viral infection by ELISA; type: functional, organism-based; conditions: JRCSF ISOLATE
In short: (§1)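 1×10^5 NP2-CD4-CCR5 cells incubated 30 min at room temperature with HIV-1 JR-CSF supernatant (ca. 0.2-50 ng p24), washed and cultured with varying peptide concentrations. Supernatant p24 measured by ELISA on day 4 post-infection.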

[5] = test system: Human immunodeficiency virus 1; assay: Antiviral activity against HIV1 JRCSF infected in CD4/CCR5-expressing human NP2 cells assessed as inhibition of viral p24 antigen production at 0.8 uM measured on day 4 post viral infection by ELISA; type: functional; conditions: Human immunodeficiency virus 1, JRCSF ISOLATE, NP2, 96 h; in short: as §1
[6] = Selectivity index, ratio of cytotoxicity against human MT4 cells to antiviral activity against HIV1 JRCSF infected in CD4/CCR5-expressing human NP2 cells; type: toxicity, cell-based; conditions: read-out: Selectivity Index
[7] = test system: Human immunodeficiency virus 1; assay: Antiviral activity against HIV1 HXB2 infected in human MT4 cells assessed as inhibition of viral p24 antigen production at 0.5 uM measured on day 4 post viral infection by ELISA; type: functional, organism-based
In short: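 1×10^5 MT-4 cells incubated 30 min at room temperature with HIV-1 HXB2 supernatant (ca. 0.2-50 ng p24), washed and cultured with 0.5 μM peptide or without. Supernatants collected at several time points for p24 ELISA, with cells passaged as needed.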

[8] = test system: Human immunodeficiency virus 1; assay: Antiviral activity against HIV1 HXB2 infected in CD4/CXCR4-expressing human NP2 cells assessed as total genome of infected virus at 0.5 uM measured on day 2 post viral infection by quantitative RT-PCR analysis relative to control; type: functional
In short: (§2)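 NP2-CD4-CXCR4 cells infected with HIV-1 HXB2 with or without 0.5 μM peptide (DMSO control). Genomic DNA extracted day 2 post-infection. Viral DNA quantified by real-time PCR for strong-stop DNA, late reverse-transcription products, Alu-LTR (integrated) and 2-LTR (end-joined) products. Each is expressed as % of the DMSO-treated control.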

[9] = test system: Human immunodeficiency virus 1; assay: Antiviral activity against HIV1 HXB2 infected in CD4/CXCR4-expressing human NP2 cells assessed as generation of viral DNA at late stage of reverse transcription at 0.5 uM measured on day 2 post viral infection by quantitative RT-PCR analysis relative to control; type: functional; in short: as §2
[10] = target: Human immunodeficiency virus type 1 integrase (Human immunodeficiency virus 1) (UniProt Q7ZJM1); assay: Inhibition of HIV1 HXB2 integrase-mediated integrate viral genome production in CD4/CXCR4-expressing human NP2 cells assessed as production of integrate viral genome at 0.5 uM measured on day 2 post viral infection by quantitative RT-PCR analysis; type: cell-based; design: scale not given: the % may be the effect or the level left; in short: as §2
[11] = test system: Human immunodeficiency virus 1; assay: Antiviral activity against HIV1 HXB2 infected in CD4/CXCR4-expressing human NP2 cells assessed as host cellular enzyme catalyzed end-joined viral genome production at 0.5 uM measured on day 2 post viral infection by quantitative RT-PCR analysis relative to control; type: functional; in short: as §2
[12] = test system: Human immunodeficiency virus 1; assay: Antiviral activity against HIV1 HXB2 infected in human MT4 cells assessed as firefly luciferase activity at 20 uM after 6 to 7 days by chemiluminescence assay; type: functional, organism-based
In short: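 MT-4 Luc cells (constitutively high luciferase; HIV-1-induced cell death lowers signal), 1×10^3 cells per well, infected with HIV-1 HXB2 (ca. 0.2-10 ng p24) with varying peptide concentrations present. Lysed 6-7 d post-infection; luciferase read by chemiluminescence. Protection from HIV-1-induced death keeps signal high, and a fall in signal also serves as the cytotoxicity read-out.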

T1 sequence (Q7ZJM1 whole entry): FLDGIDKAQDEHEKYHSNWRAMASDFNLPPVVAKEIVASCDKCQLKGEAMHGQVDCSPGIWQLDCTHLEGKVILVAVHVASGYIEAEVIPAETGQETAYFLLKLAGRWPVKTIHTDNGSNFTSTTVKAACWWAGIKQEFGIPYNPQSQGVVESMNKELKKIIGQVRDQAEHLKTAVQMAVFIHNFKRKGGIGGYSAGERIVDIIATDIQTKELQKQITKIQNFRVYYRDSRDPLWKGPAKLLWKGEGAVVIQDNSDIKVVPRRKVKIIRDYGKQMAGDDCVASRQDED
Chain of Human immunodeficiency virus type 1 integrase (Human immunodeficiency virus 1) (Q7ZJM1 as listed by the source): as the sequence (Q7ZJM1 whole entry) above

Compound	IC50 [1] [nM]	IC50 [2] [nM]	IC50 [3] [nM]	Activity (MT4)	inhibition [4]	inhibition at 0.8 µM [5] [%]	selectivity ratio [6]	inhibition [7]	Activity [8] [%]	Activity [9] [%]	Activity [10] [%]	Activity [11] [%]	Activity [12]
CC[C@H](C)[C@H](NC(=O)[C@H](CCCNC(=N)N)NC(=O)[C@H](Cc1ccccc1)NC(=O)[C@H](Cc1cnc[nH]1)NC(=O)[C@@H](NC(=O)[C@H](Cc1ccccc1)NC(=O)[C@H](CC(C)C)NC(=O)[C@H](CC(C)C)NC(=O)[C@H](CCC(N)=O)NC(=O)[C@H](CCC(N)=O)NC(=O)[C@H](CC(C)C)NC(C)=O)[C@@H](C)CC)C(=O)NCC(=O)N[C@@H](CCCNC(=N)N)C(=O)N[C@@H](CCCNC(=N)N)C(=O)N[C@@H](CCCNC(=N)N)C(=O)N[C@@H](CCCNC(=N)N)C(=O)N[C@@H](CCCNC(=N)N)C(=O)N[C@@H](CCCNC(=N)N)C(=O)N[C@@H](CCCNC(=N)N)C(=O)N[C@@H](CCCNC(=N)N)C(N)=O	4	8	> 500	Non-toxic	Dose-dependent effect	50	10	Active	139.7	84.4	15.8	779.8	
CC[C@H](C)[C@H](NC(=O)[C@H](C)NC(=O)[C@H](CCC(=O)O)NC(C)=O)C(=O)N[C@H](C(=O)N[C@@H](CCCNC(=N)N)C(=O)N[C@H](C(=O)N[C@@H](CC(C)C)C(=O)N[C@@H](CCC(N)=O)C(=O)N[C@@H](CCC(N)=O)C(=O)N[C@@H](CC(C)C)C(=O)N[C@@H](CC(C)C)C(=O)N[C@@H](Cc1ccccc1)C(=O)N[C@H](C(=O)N[C@@H](Cc1cnc[nH]1)C(=O)N[C@@H](Cc1ccccc1)C(=O)N[C@@H](CCCNC(=N)N)C(=O)N[C@H](C(=O)NCC(=O)N[C@@H](CCCNC(=N)N)C(=O)N[C@@H](CCCNC(=N)N)C(=O)N[C@@H](CCCNC(=N)N)C(=O)N[C@@H](CCCNC(=N)N)C(=O)N[C@@H](CCCNC(=N)N)C(=O)N[C@@H](CCCNC(=N)N)C(=O)N[C@@H](CCCNC(=N)N)C(=O)N[C@@H](CCCNC(=N)N)C(N)=O)[C@@H](C)CC)[C@@H](C)CC)[C@@H](C)CC)[C@@H](C)CC	5	6	> 500	Non-toxic									Active
CC[C@H](C)[C@H](NC(C)=O)C(=O)N[C@@H](Cc1cnc[nH]1)C(=O)N[C@@H](Cc1ccccc1)C(=O)N[C@@H](CCCNC(=N)N)C(=O)N[C@H](C(=O)NCC(=O)N[C@@H](CCCNC(=N)N)C(=O)N[C@@H](CCCNC(=N)N)C(=O)N[C@@H](CCCNC(=N)N)C(=O)N[C@@H](CCCNC(=N)N)C(=O)N[C@@H](CCCNC(=N)N)C(=O)N[C@@H](CCCNC(=N)N)C(=O)N[C@@H](CCCNC(=N)N)C(=O)N[C@@H](CCCNC(=N)N)C(N)=O)[C@@H](C)CC (Ac-IHFRIGRRRRRRRR-NH2)				Non-toxic									inactive
CC(=O)N[C@@H](CC(C)C)C(=O)N[C@@H](CCC(N)=O)C(=O)N[C@@H](CCC(N)=O)C(=O)N[C@@H](CC(C)C)C(=O)N[C@@H](CC(C)C)C(=O)N[C@@H](Cc1ccccc1)C(=O)N[C@@H](CCCNC(=N)N)C(=O)N[C@@H](CCCNC(=N)N)C(=O)N[C@@H](CCCNC(=N)N)C(=O)N[C@@H](CCCNC(=N)N)C(=O)N[C@@H](CCCNC(=N)N)C(=O)N[C@@H](CCCNC(=N)N)C(=O)N[C@@H](CCCNC(=N)N)C(=O)N[C@@H](CCCNC(=N)N)C(N)=O (Ac-LQQLLFRRRRRRRR-NH2)				Non-toxic									
